Test results as given in ChEMBL document CHEMBL1144837, “Antimitotic and antiproliferative activities of chalcones: forward structure-activity relationship” (J Med Chem, 2008).

Columns and labels:
K562 [1] = experiment: Cell cycle arrest in human K562 cells assessed as accumulation at G2/M phase at 10 uM after 24 hrs by flow cytometry; type: functional
Method in brief: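 K562 cells exposed 24 h at 10 µM, then stained with propidium iodide at 4 °C overnight and analysed by flow cytometry. After doublets and aggregates were excluded on an FL2-area/FL2-width plot, cells were assigned to G0/G1, S and G2/M, and the G2/M fraction was scored.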

MCF7 = experiment: Cytotoxicity against human MCF7 cells after 24 hrs by MTT assay; type: functional, cell-based; details: MCF7, 24 h
Method in brief: (§1)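 MTT viability assay: exponentially growing cells were seeded at 3 × 10^3 cells/well and held 24 h before drug addition. Formazan was dissolved in isopropanol and read by absorbance relative to untreated wells. IC50 is the concentration giving 50% growth loss against a control-cell standard curve after 24 h incubation. Run in triplicate, at least three separate experiments.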

N2a = experiment: Cytotoxicity against mouse N2A cells after 24 hrs by MTT assay; type: functional, cell-based; method in brief: as §1
NIH3T3 = experiment: Cytotoxicity against mouse NIH3T3 cells after 24 hrs by MTT assay; type: functional, cell-based; details: NIH3T3, 24 h; method in brief: as §1
SW48 = experiment: Cytotoxicity against human SW48 cells after 24 hrs by MTT assay; type: functional, cell-based; details: SW48, 24 h; method in brief: as §1
[2] = Cytotoxicity against human HNO150 cells after 24 hrs by MTT assay; type: functional, cell-based; details: HNO150, 24 h; method in brief: as §1
HCT-116 = experiment: Cytotoxicity against human HCT116 cells after 24 hrs by MTT assay; type: functional, cell-based; details: HCT-116, 24 h; method in brief: as §1
[3] = Cytotoxicity against human Messa cells after 24 hrs by MTT assay; type: functional, cell-based; details: MES-SA; method in brief: as §1
CCRF-CEM = experiment: Cytotoxicity against human CEM cells after 24 hrs by MTT assay; type: functional, cell-based; method in brief: as §1
K562 [4] = experiment: Cytotoxicity against human K562 cells after 24 hrs by MTT assay; type: functional, cell-based; details: K562, 24 h; method in brief: as §1
RL = experiment: Cytotoxicity against human RL cells after 24 hrs by MTT assay; type: functional, cell-based; method in brief: as §1
L1210 = experiment: Cytotoxicity against mouse L1210 cells after 24 hrs by MTT assay; type: functional, cell-based; details: L1210, 24 h; method in brief: as §1

Row | SMILES | Activity (K562 [1]) | other results
1 | COc1ccc(C(=O)/C=C/c2ccccc2Cl)c(O)c1 | 67% | –
2 | CCOc1ccc(/C=C/C(=O)c2c(OCC)cccc2OCC)c(OCC)c1 | 11% | –
3 | COc1cccc(OC)c1C(=O)/C=C/c1ccc(C(F)(F)F)cc1 | 23% | –
4 | CCOc1cc(OCC)c(/C=C/C(=O)c2c(OC)cccc2OC)c(OCC)c1 | 12% | –
5 | COc1cc(O)c(C(=O)/C=C/c2c(OC)cccc2OC)c(OC)c1 | 12% | –
6 | CCOc1cc(OCC)c(/C=C/C(=O)c2c(OCC)cc(OCC)cc2OCC)c(OCC)c1 | 18% | –
7 | COc1ccc(C(=O)/C=C/c2cccc(OC)c2OC)c(O)c1 | 22% | –
8 | COc1cccc(/C=C/C(=O)c2c(O)cc(OC)cc2OC)c1 | 52% | –
9 | O=C(/C=C/c1c(Cl)cccc1Cl)c1ccccc1 | 28% | –
10 | COc1cc(/C=C/C(=O)c2ccc(OC)cc2O)cc(OC)c1 | 40% | –
11 | COc1cc(O)c(C(=O)/C=C/c2ccc3c(c2)OCO3)c(OC)c1 | 13% | –
12 | COc1cccc(OC)c1C(=O)/C=C/c1cccc(Cl)c1 | 19% | –
13 | COc1cccc(OC)c1C(=O)/C=C/c1ccccc1F | 38% | –
14 | COc1cccc(OC)c1/C=C/C(=O)c1c(OC)cccc1OC | 78% | IC50 (MCF7): 75 µM; IC50 (N2a): 55 µM; IC50 (NIH3T3): 60 µM; IC50 (SW48): 10 µM; IC50 [2]: 62 µM; IC50 (HCT-116): 9 µM; IC50 [3]: 10 µM; IC50 (CCRF-CEM): 6 µM; IC50 (K562 [4]): 80 µM; IC50 (RL): 40 µM; IC50 (L1210): 34 µM
15 | COc1cccc(OC)c1C(=O)/C=C/c1c(Cl)cccc1Cl | 39% | –
16 | COc1cc(O)c(C(=O)/C=C/c2c(Cl)cccc2Cl)c(OC)c1 | 26% | –
17 | COc1ccc(/C=C/C(=O)c2c(OC)cc(OC)cc2OC)c(OC)c1 | 15% | –
18 | COc1cccc(OC)c1C(=O)/C=C/c1c(OC)c(F)c(OC)c(F)c1OC | 46% | –
19 | COc1ccc(/C=C/C(=O)c2c(OC)cccc2OC)c(OC)c1OC | 19% | –
20 | COc1cc(/C=C/C(=O)c2c(O)cc(OC)cc2OC)cc(OC)c1 | 11% | –

Row | SMILES | Activity (K562 [1]) | other results
21 | COc1cc(OC)c(/C=C/C(=O)c2c(OC)cc(OC)cc2OC)c(OC)c1 | 86% | IC50 (MCF7): 52 µM; IC50 (N2a): 4 µM; IC50 (NIH3T3): 30 µM; IC50 (SW48): 0.8 µM; IC50 [2]: 10 µM; IC50 (HCT-116): 1 µM; IC50 [3]: 2.2 µM; IC50 (CCRF-CEM): 1.9 µM; IC50 (K562 [4]): 50 µM; IC50 (RL): 0.9 µM; IC50 (L1210): 8.5 µM
22 | COc1ccc(C(=O)/C=C/c2ccc(OC)c(OC)c2)c(O)c1 | 18% | –
23 | COc1ccc(C(=O)/C=C/c2cc(OC)c(OC)c(OC)c2)c(O)c1 | 20% | –
24 | CCOc1cccc(OCC)c1C(=O)/C=C/c1c(OC)cc(OC)cc1OC | 10% | –
25 | COc1cccc(OC)c1C(=O)/C=C/c1c(C)cc(C)cc1C | 23% | –
26 | COc1ccc(C(=O)/C=C/c2cc(OC)ccc2OC)c(O)c1 | 32% | –
27 | COc1cc(O)c(C(=O)/C=C/c2ccccc2OC)c(OC)c1 | 41% | –
28 | COc1cc(OC)c(OC)cc1/C=C/C(=O)c1c(OC)cccc1OC | 49% | –
29 | COc1cccc(/C=C/C(=O)c2ccc(OC)cc2O)c1 | 26% | –
30 | COc1ccc(/C=C/C(=O)c2ccc(OC)cc2OC)c(OC)c1 | 25% | –
31 | COc1cc(O)c(C(=O)/C=C/c2ccccc2)c(OC)c1 [FLAVOKAWAIN B] | 28% | –
32 | COc1cc(OC)c(/C=C/C(=O)c2c(OC)cc(N)cc2OC)c(OC)c1 | 74% | –
33 | COc1ccc(/C=C/C(=O)c2c(OC)cccc2OC)c(OC)c1 | 22% | –
34 | COc1ccc(C(=O)/C=C/c2c(OC)cc(OC)cc2OC)c(OC)c1 (stereo in doubt; 3) | 86% | –
35 | COc1cc(/C=C/C(=O)c2c(OC)cccc2OC)cc(OC)c1OC | 25% | –
36 | CC[C@]1(O)C[C@H]2CN(CCc3c([nH]c4ccccc34)[C@@](C(=O)OC)(c3cc4c(cc3OC)N(C=O)[C@H]3[C@@](O)(C(=O)OC)[C@H](OC(C)=O)[C@]5(CC)C=CCN6CC[C@]43[C@@H]65)C2)C1 [VINCRISTINE] | 72% | –
37 | COc1ccc(C(=O)/C=C/c2cccc(F)c2)c(OC)c1 | 32% | –
38 | COc1ccccc1/C=C/C(=O)c1c(OC)cccc1OC | 18% | –
39 | COc1cc(OC)c(C(=O)/C=C/c2c(OC)cccc2OC)c(OC)c1 | 64% | –
40 | COc1ccc(C(=O)/C=C/c2c(F)cccc2Cl)c(O)c1 | 19% | –

Row | SMILES | Activity (K562 [1]) | other results
41 | COc1cc(OC)c(/C=C/C(=O)c2ccc(Cl)c(Cl)c2)c(OC)c1 | 30% | –
42 | COc1cccc(OC)c1C(=O)/C=C/c1ccccc1Cl | 23% | –
43 | COc1ccc(C(=O)/C=C/c2cc(OC)c(OC)cc2OC)c(O)c1 | 15% | –
44 | COc1ccc(C(=O)/C=C/c2c(OC)cccc2OC)c(O)c1 | 18% | –
45 | COc1cccc(OC)c1/C=C/C(=O)c1ccccc1 | 34% | –
46 | COc1ccc(C(=O)/C=C/c2c(OC)cc(OC)cc2OC)c(OC)c1 (stereo in doubt; 52) | 72% | –
47 | COc1cccc(OC)c1C(=O)/C=C/c1ccccc1 | 45% | –
48 | COc1cc(O)c(C(=O)/C=C/c2cccc(F)c2)c(OC)c1 | 48% | –
49 | COc1ccc(C(=O)/C=C/c2c(Cl)cccc2OC)c(O)c1 | 45% | –
50 | COc1ccc(C(=O)/C=C/c2ccc(OC)c(OC)c2OC)c(O)c1 | 20% | –
51 | COc1ccc(C(=O)/C=C/c2ccc(OC)cc2OC)c(O)c1 | 18% | –
52 | COc1cc(OC)c(/C=C/C(=O)c2c(OC)cccc2OC)c(OC)c1 | 84% | IC50 (MCF7): 60 µM; IC50 (N2a): 2.2 µM; IC50 (NIH3T3): 30 µM; IC50 (SW48): 0.25 µM; IC50 [2]: 1.3 µM; IC50 (HCT-116): 0.45 µM; IC50 [3]: 1 µM; IC50 (CCRF-CEM): 0.65 µM; IC50 (K562 [4]): 50 µM; IC50 (RL): 0.8 µM; IC50 (L1210): 7 µM
53 | COc1ccc(C(=O)/C=C/c2ccccc2Cl)c(OC)c1 | 42% | –
54 | COc1ccc(C(=O)/C=C/c2cccc(F)c2)c(O)c1 | 40% | –
55 | COc1cccc(OC)c1C(=O)/C=C/c1cccc(F)c1 | 27% | –
56 | COc1cccc(/C=C/C(=O)c2c(OC)cccc2OC)c1 | 29% | –
57 | COc1cc(O)c(C(=O)/C=C/c2ccccc2Cl)c(OC)c1 | 43% | –
58 | CCOc1cccc(OCC)c1C(=O)/C=C/c1c(OC)cccc1OC | 14% | –
59 | COc1ccc(C(=O)/C=C/c2c(OC)cc(OC)cc2OC)c(O)c1 | 19% | –
60 | COc1ccc(C(=O)/C=C/c2ccc(Cl)cc2)c(O)c1 | 10% | –
